{"source": "ChEMBL document CHEMBL3861974", "about": "“Discovery of a Selective Aurora A Kinase Inhibitor by Virtual Screening” (J Med Chem, 2016)", "key": {"[1]": {"target": "T1, Aurora kinase A (Homo sapiens, UniProt O14965)", "T1 sequence (O14965 whole entry)": "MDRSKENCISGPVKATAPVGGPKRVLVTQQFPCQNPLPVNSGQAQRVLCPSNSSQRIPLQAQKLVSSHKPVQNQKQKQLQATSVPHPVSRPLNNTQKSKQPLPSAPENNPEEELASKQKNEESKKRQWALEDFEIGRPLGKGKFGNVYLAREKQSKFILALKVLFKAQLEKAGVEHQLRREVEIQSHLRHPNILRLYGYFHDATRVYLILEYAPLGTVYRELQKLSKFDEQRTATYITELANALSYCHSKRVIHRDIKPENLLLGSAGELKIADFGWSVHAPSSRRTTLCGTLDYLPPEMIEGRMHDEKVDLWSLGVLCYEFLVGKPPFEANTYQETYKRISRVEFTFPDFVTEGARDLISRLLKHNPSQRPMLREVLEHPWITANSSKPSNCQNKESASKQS", "assay": "Inhibition of His-tagged human Aurora A kinase ([…] residues) expressed in Escherichia coli BL21 (DE3) Rosetta cells using biotinylated STK2 substrate incubated for 30 mins by HTRF assay"}, "[2]": {"target": "T1, Aurora kinase A", "assay": "Inhibition of Aurora A kinase autophosphorylation at Thr288 in human HeLa Kyoto cells incubated for 20 hrs", "format": "cell-based"}, "[3]": {"species": "Homo sapiens", "assay": "Selectivity index, ratio of IC50 for Aurora-B/INCENP (unknown origin) to IC50 for His-tagged human Aurora A kinase ([…] residues) expressed in Escherichia coli BL21 (DE3) Rosetta cells"}, "[4]": {"target": "Aurora kinase B/Inner centromere protein (Homo sapiens, UniProt Q96GD4)", "sequence (Q96GD4 whole entry)": "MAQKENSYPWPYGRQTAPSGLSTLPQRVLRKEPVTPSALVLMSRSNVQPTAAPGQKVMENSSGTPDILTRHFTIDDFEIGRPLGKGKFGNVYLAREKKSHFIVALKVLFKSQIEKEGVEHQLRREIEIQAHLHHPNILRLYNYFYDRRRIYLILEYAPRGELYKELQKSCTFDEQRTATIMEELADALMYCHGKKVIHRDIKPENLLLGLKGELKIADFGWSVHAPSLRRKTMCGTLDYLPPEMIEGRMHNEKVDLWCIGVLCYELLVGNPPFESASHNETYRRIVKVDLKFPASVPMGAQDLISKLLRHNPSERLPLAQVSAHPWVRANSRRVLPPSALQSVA", "sequence (Q9NQS7 whole entry, further chain)": "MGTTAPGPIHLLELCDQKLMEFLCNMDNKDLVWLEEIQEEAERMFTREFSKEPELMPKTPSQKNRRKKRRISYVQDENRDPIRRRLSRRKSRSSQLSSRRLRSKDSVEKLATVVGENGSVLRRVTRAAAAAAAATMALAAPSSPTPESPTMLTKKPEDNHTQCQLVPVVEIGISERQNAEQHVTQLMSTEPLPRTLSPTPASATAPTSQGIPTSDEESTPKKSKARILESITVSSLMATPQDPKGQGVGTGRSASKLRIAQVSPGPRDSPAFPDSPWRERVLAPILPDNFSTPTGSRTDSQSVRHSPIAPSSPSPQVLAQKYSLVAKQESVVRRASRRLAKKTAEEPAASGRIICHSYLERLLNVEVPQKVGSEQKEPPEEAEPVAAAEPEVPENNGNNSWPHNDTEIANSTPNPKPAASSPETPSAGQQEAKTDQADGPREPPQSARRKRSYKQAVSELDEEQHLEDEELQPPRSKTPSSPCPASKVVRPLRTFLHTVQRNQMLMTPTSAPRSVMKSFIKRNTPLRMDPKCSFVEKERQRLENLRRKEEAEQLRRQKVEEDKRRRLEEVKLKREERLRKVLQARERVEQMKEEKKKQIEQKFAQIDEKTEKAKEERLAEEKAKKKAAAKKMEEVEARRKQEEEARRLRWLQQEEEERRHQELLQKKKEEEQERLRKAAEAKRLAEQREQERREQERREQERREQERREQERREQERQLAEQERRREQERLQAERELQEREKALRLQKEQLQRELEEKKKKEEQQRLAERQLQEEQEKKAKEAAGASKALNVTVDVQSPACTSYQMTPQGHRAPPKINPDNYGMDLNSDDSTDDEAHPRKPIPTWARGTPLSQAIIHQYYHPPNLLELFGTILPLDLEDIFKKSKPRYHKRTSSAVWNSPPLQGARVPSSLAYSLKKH", "assay": "Inhibition of Aurora-B/INCENP (unknown origin) using biotinylated STK2 substrate incubated for 30 mins by HTRF assay", "format": "protein-complex assay", "procedure,_shortened": "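Biochemical kinase inhibition was read by HTRF with 20 µM ATP. Aurora B was assayed as its complex with the activator INCENP. For Aurora A, IC50 curves were recorded at different TPX2 concentrations.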"}, "[5]": {"target": "T2, Aurora kinase B (Homo sapiens, UniProt Q96GD4)", "T2 sequence (Q96GD4 whole entry)": "as the sequence (Q96GD4 whole entry) above", "conditions": "HeLa Kyoto, 2.5 uM"}, "[6]": {"target": "T2, Aurora kinase B", "conditions": "HeLa Kyoto, 2.5 uM", "remark": "listed apart in the source"}, "[7]": {"system": "HeLa Kyoto", "assay": "Increase in mitotic index in human HeLa Kyoto cells incubated for 20 hrs", "format": "functional, cell-based", "procedure,_shortened": "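HeLa Kyoto cells were incubated overnight with compound, and the fraction of mitotic cells was scored. The experiment was repeated twice; mean ± SD.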"}}, "note": "Active and inactive are the calls of the source. The calls are words filed in the database; no cut-off is given here.", "data": [{"smiles": "O=C(O)c1ccc2c(c1)[nH]c(=O)n2-c1nc2ccccc2[nH]1", "values": [{"measurement": "IC50", "setting": "[1]", "value": 3.5, "unit": "µM"}]}, {"smiles": "CCc1ccc(/N=C2\\S/C(=C\\c3ccncc3)C(=O)N2CC)cc1", "values": [{"measurement": "IC50", "setting": "[1]", "value": 0.38, "unit": "µM"}]}, {"smiles": "O=C(O)c1ccc2[nH]c(=O)n(-c3nc4ccccc4[nH]3)c2c1", "values": [{"measurement": "IC50", "setting": "[1]", "value": 3.5, "unit": "µM"}]}, {"smiles": "Cc1ccc2[nH]c(-n3c(=O)[nH]c4ccccc43)nc2c1", "values": [{"measurement": "IC50", "setting": "[1]", "value": 7.8, "unit": "µM"}]}, {"smiles": "CNC(=O)c1ccc2[nH]c(=O)n(-c3nc4ccccc4[nH]3)c2c1", "values": [{"measurement": "IC50", "setting": "[1]", "value": 11, "unit": "µM"}]}, {"smiles": "CN1C(=O)/C(=C/c2ccncc2)S/C1=N\\c1ccc(C(F)(F)F)cc1", "values": [{"measurement": "IC50", "setting": "[1]", "value": 0.37, "unit": "µM"}]}, {"smiles": "O=c1[nH]c2ccc(Cl)cc2n1-c1nc2ccccc2[nH]1", "values": [{"measurement": "IC50", "setting": "[1]", "value": 23, "unit": "µM"}]}, {"smiles": "CCc1ccc(/N=C2\\SC(Cc3ccnc(N)c3)C(=O)N2C)cc1", "note": "(racemic)", "values": [{"measurement": "IC50", "setting": "[1]", "value": 1.29, "unit": "µM"}]}, {"smiles": "CCc1ccc(/N=C2\\SC(Cc3ccnc(Nc4ccc(C(=O)O)cn4)c3)C(=O)N2C)cc1", "note": "(racemic)", "values": [{"measurement": "IC50", "setting": "[2]", "value": 0.024, "unit": "µM"}, {"measurement": "IC50", "setting": "[1]", "value": 0.024, "unit": "µM"}]}, {"smiles": "CCCc1ccc(/N=C2\\S/C(=C\\c3ccncc3)C(=O)N2C)cc1", "values": [{"measurement": "IC50", "setting": "[1]", "value": 1.9, "unit": "µM"}]}, {"smiles": "O=c1[nH]c2ccccc2n1-c1nc2cc(Br)ccc2[nH]1", "values": [{"measurement": "IC50", "setting": "[1]", "value": 9, "unit": "µM"}]}, {"smiles": "O=c1[nH]c2ccccc2n1-c1nc2ccccc2[nH]1", "values": [{"measurement": "IC50", "setting": "[1]", "value": "6.5 to 7", "unit": "µM"}]}, {"smiles": "CCc1ccc(/N=C2\\SC3(CC3c3ccnc(N)c3)C(=O)N2C)cc1", "note": "(racemic)", "values": [{"measurement": "IC50", "setting": "[1]", "value": 76, "unit": "µM"}]}, {"smiles": "CCc1ccc(/N=C2/NC(=O)/C(=C/c3ccncc3)S2)cc1", "values": [{"measurement": "IC50", "setting": "[1]", "value": 0.43, "unit": "µM"}]}, {"smiles": "CCc1ccc(/N=C2\\S/C(=C\\c3ccnc(NC(=O)CCN)c3)C(=O)N2C)cc1", "values": [{"measurement": "Ratio IC50", "setting": "[3]", "value": 53}, {"measurement": "IC50", "setting": "[1]", "value": 0.19, "unit": "µM"}, {"measurement": "IC50", "setting": "[4]", "value": 10, "unit": "µM"}]}, {"smiles": "CCc1ccc(/N=C2\\S/C(=C\\c3ccncc3)C(=O)N2CC2CCCCC2)cc1", "values": [{"measurement": "IC50", "setting": "[1]", "value": "> 200", "unit": "µM"}]}, {"smiles": "CCc1ccc(/N=C2\\S/C(=C\\c3ccnc(Nc4ccccc4)c3)C(=O)N2C)cc1", "values": [{"measurement": "IC50", "setting": "[1]", "value": 0.6, "unit": "µM"}]}, {"smiles": "O=c1[nH]c2ccccc2n1-c1nc2cc(C(F)(F)F)ccc2[nH]1", "values": [{"measurement": "IC50", "setting": "[1]", "value": "> 70", "unit": "µM"}]}, {"smiles": "Cc1ccc(/N=C2\\S/C(=C\\c3ccncc3)C(=O)N2C)cc1C", "values": [{"measurement": "IC50", "setting": "[1]", "value": 2, "unit": "µM"}]}, {"smiles": "O=c1[nH]c2ccc(O)cc2n1-c1nc2ccccc2[nH]1", "values": [{"measurement": "IC50", "setting": "[1]", "value": 12, "unit": "µM"}]}, {"smiles": "Cc1cccc2[nH]c(-n3c(=O)[nH]c4ccccc43)nc12", "values": [{"measurement": "IC50", "setting": "[1]", "value": 14, "unit": "µM"}]}, {"smiles": "CCc1ccc(/N=C2\\S/C(=C\\c3ccnc(Nc4ccccn4)c3)C(=O)N2C)cc1", "values": [{"measurement": "IC50", "setting": "[1]", "value": 0.22, "unit": "µM"}]}, {"smiles": "CCc1ccc(/N=C2\\S/C(=C\\c3ccnc(NC(=O)CCCC(=O)O)c3)C(=O)N2C)cc1", "values": [{"measurement": "Ratio IC50", "setting": "[3]", "value": 230}, {"measurement": "IC50", "setting": "[1]", "value": 0.0062, "unit": "µM"}, {"measurement": "IC50", "setting": "[4]", "value": 1.4, "unit": "µM"}]}, {"smiles": "CCc1ccc(/N=C2\\S/C(=C\\c3ccncc3)C(=O)N2C)cc1", "values": [{"measurement": "IC50", "setting": "[1]", "value": 0.39, "unit": "µM"}]}, {"smiles": "CCCCc1ccc(/N=C2\\S/C(=C\\c3ccncc3)C(=O)N2C)cc1", "values": [{"measurement": "IC50", "setting": "[1]", "value": 3.3, "unit": "µM"}]}, {"smiles": "CN1C(=O)/C(=C/c2ccncc2)S/C1=N\\c1ccc(Br)cc1", "values": [{"measurement": "IC50", "setting": "[1]", "value": 0.3, "unit": "µM"}]}, {"smiles": "CCc1ccccc1/N=C1\\S/C(=C\\c2ccncc2)C(=O)N1C", "values": [{"measurement": "IC50", "setting": "[1]", "value": 52, "unit": "µM"}]}, {"smiles": "CC(C)c1ccc(/N=C2\\S/C(=C\\c3ccncc3)C(=O)N2C)cc1", "values": [{"measurement": "IC50", "setting": "[1]", "value": 0.78, "unit": "µM"}]}, {"smiles": "CCc1ccc(/N=C2\\S/C(=C\\c3ccnc(Nc4ccc(-c5nnn[nH]5)cc4)c3)C(=O)N2C)cc1", "values": [{"measurement": "Ratio IC50", "setting": "[3]", "value": 33}, {"measurement": "IC50", "setting": "[1]", "value": 0.025, "unit": "µM"}, {"measurement": "IC50", "setting": "[4]", "value": 0.83, "unit": "µM"}]}, {"smiles": "CCc1ccc(/N=C2\\S/C(=C\\c3ccnc(Nc4ccc(C(=O)O)cc4)c3)C(=O)N2C)cc1", "values": [{"measurement": "Ratio IC50", "setting": "[3]", "value": 250}, {"measurement": "IC50", "setting": "[1]", "value": 0.0062, "unit": "µM"}, {"measurement": "IC50", "setting": "[4]", "value": 1.54, "unit": "µM"}]}, {"smiles": "CCc1ccc(/N=C2\\S/C(=C\\c3ccnc(N)c3)C(=O)N2C)cc1", "values": [{"measurement": "Ratio IC50", "setting": "[3]", "value": 121}, {"measurement": "IC50", "setting": "[1]", "value": 0.19, "unit": "µM"}, {"measurement": "IC50", "setting": "[4]", "value": 23, "unit": "µM"}]}, {"smiles": "CN1C(=O)/C(=C/c2ccncc2)S/C1=N\\c1ccc(C(C)(C)C)cc1", "values": [{"measurement": "IC50", "setting": "[1]", "value": 1.6, "unit": "µM"}]}, {"smiles": "CCc1ccc(/N=C2/SC3(CC3c3ccnc(N)c3)C(=O)N2C)cc1", "note": "(racemic)", "values": [{"measurement": "IC50", "setting": "[1]", "value": "> 200", "unit": "µM"}]}, {"smiles": "CN1C(=O)/C(=C/c2ccncc2)S/C1=N\\c1ccccc1", "values": [{"measurement": "IC50", "setting": "[1]", "value": 9, "unit": "µM"}]}, {"smiles": "COc1cc2c(Nc3ccc(NC(=O)c4ccccc4)cc3)ncnc2cc1OCCCN1CCOCC1", "values": [{"measurement": "inhibition", "setting": "[5]", "value": "Active"}, {"measurement": "inhibition", "setting": "[6]", "value": "Active"}]}, {"smiles": "O=c1[nH]c2cccc(O)c2n1-c1nc2ccccc2[nH]1", "values": [{"measurement": "IC50", "setting": "[1]", "value": 15, "unit": "µM"}]}, {"smiles": "COc1cc(Nc2ncc3c(n2)-c2ccc(Cl)cc2C(c2c(F)cccc2OC)=NC3)ccc1C(=O)O", "values": [{"measurement": "Activity", "setting": "[7]", "value": "Dose-dependent effect"}]}, {"smiles": "O=c1[nH]c2c(O)cccc2n1-c1nc2ccccc2[nH]1", "values": [{"measurement": "IC50", "setting": "[1]", "value": 21, "unit": "µM"}]}, {"smiles": "CCc1cccc(/N=C2\\S/C(=C\\c3ccncc3)C(=O)N2C)c1", "values": [{"measurement": "IC50", "setting": "[1]", "value": 4.9, "unit": "µM"}]}, {"smiles": "CNC(=O)c1ccc2c(c1)[nH]c(=O)n2-c1nc2ccccc2[nH]1", "values": [{"measurement": "IC50", "setting": "[1]", "value": "> 50", "unit": "µM"}]}, {"smiles": "CCc1ccc(/N=C2\\S/C(=C\\c3ccnc(NC(=O)CC(=O)O)c3)C(=O)N2C)cc1", "values": [{"measurement": "Ratio IC50", "setting": "[3]", "value": 450}, {"measurement": "IC50", "setting": "[1]", "value": 0.006, "unit": "µM"}, {"measurement": "IC50", "setting": "[4]", "value": 2.7, "unit": "µM"}]}, {"smiles": "CCc1ccc(/N=C2\\S/C(=C\\c3ccncc3)C(=O)N2CCOC)cc1", "values": [{"measurement": "IC50", "setting": "[1]", "value": 0.48, "unit": "µM"}]}, {"smiles": "CCc1ccc(/N=C2\\S/C(=C\\c3ccnc(NC(=O)CCC(=O)O)c3)C(=O)N2C)cc1", "values": [{"measurement": "Ratio IC50", "setting": "[3]", "value": 415}, {"measurement": "IC50", "setting": "[1]", "value": 0.004, "unit": "µM"}, {"measurement": "IC50", "setting": "[4]", "value": 1.7, "unit": "µM"}]}, {"smiles": "O=c1[nH]c2cc(Cl)ccc2n1-c1nc2ccccc2[nH]1", "values": [{"measurement": "IC50", "setting": "[1]", "value": "> 200", "unit": "µM"}]}, {"smiles": "CCc1ccc(/N=C2\\S/C(=C\\c3ccnc(Nc4ccc(CO)cc4)c3)C(=O)N2C)cc1", "values": [{"measurement": "Ratio IC50", "setting": "[3]", "value": 20}, {"measurement": "IC50", "setting": "[1]", "value": 0.13, "unit": "µM"}, {"measurement": "IC50", "setting": "[4]", "value": 2.6, "unit": "µM"}]}]}
